Screens: PubChem BioAssay, The Scripps Research Institute Molecular Screening Center
The sample as a whole holds a higher share of hits than the screen did.
RORA inh: inhibitors of human nuclear receptor RORA; CHO-K1 Gal4-RORA LBD luciferase reporter, luminescence; AID 561; P35398; 65,000 tested, 0.43% active; inhibition, % at 10 µM;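 active means inhibition above the mean of all tested compounds plus 3 SD, cut at about 52% in these data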;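 further: 0% = RORA-transfected cells with DMSO and 100% = mock-transfected cells lacking RORA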
Target sequence (P35398 whole entry, looked up, the tested form may be a part): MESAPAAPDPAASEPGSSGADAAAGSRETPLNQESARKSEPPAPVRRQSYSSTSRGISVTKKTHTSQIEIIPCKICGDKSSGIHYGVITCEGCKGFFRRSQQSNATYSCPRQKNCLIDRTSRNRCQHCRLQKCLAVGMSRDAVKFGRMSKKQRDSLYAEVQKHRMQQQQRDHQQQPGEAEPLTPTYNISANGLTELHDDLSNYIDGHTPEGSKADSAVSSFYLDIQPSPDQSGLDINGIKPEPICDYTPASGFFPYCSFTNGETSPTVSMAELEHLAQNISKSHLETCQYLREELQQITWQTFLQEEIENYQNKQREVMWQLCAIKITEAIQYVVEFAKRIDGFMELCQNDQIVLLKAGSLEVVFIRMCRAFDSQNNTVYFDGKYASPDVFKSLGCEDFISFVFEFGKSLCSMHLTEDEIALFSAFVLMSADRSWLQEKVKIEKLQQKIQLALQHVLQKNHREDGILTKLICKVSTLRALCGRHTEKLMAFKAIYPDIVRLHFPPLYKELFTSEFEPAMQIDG
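Test system – CHO-K1 Gal4-RORA LBD luciferase reporter cells · Schedule – 20 h at 37 °C · Signal – luminescence from basal luciferase reporter expression · Measure – percent inhibition of basal reporter luminescence, control-normalized · Control set – -RORA mock-transfected DMSO wells 100%, +RORA DMSO wells 0%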
* hit, by the source's call.

SMILES	RORA inh
CCOC(=O)c1cnc(=O)[nH]c1C	2.7
COc1ccc(NC(=O)CN2CCN(CC(=O)Nc3ccccc3F)CC2)c(OC)c1	-0.4
COc1cc(-c2nnc(SCC(=O)N(Cc3ccccc3)C(C)(C)C)o2)cc(OC)c1OC	-14.1
Cc1nnc(SCC(=O)N2CCc3ccccc32)s1	-21.2
CCN(C(=O)COc1ccccc1)c1nnc(-c2cccnc2)s1	-4.6
COc1cccc2c(=O)n(CC(=O)N3CCN(c4ccccc4)CC3)ccc12	-16.0
Cc1cc(NC(=O)c2ccc3c(c2)OCCO3)no1	58.9*
CC1CCCCC1NS(=O)(=O)c1ccc(S(=O)(=O)N2CCCC2)cc1 (stereo unspecified)	18.2
O=C(CSc1nnnn1C1CC2CCC1C2)Nc1ccnc2ccccc12 (stereo unspecified)	84.6*
Cn1c(CCNC(=O)c2ccccc2F)nnc1SCc1nc2ccccc2c(=O)[nH]1	-0.4
Nc1nc(CSc2nc3ccccc3s2)nc(N2CCCCC2)n1	-14.1
c1ccc(N=P(N2CCOCC2)(N2CCOCC2)N2CCOCC2)cc1	18.5
O=C(O)CCSc1nc2ccccc2s1	54.4*
COc1cc(CC(=O)Nc2ccc(S(=O)(=O)Nc3ncccn3)cc2)cc(OC)c1OC	0.9
CCCOc1ccc(N2CC(C(=O)Nc3ncccc3C)CC2=O)cc1 (stereo unspecified)	19.2
O=C(CCCOc1ccccc1)Nc1ccc2c(c1)OCCO2	3.7
CCOC(=O)c1ccc(Oc2cc(C)nc(SC)n2)cc1	-56.6
COc1ccc(C2CCCN2C(=O)Nc2cccc(C(C)=O)c2)cc1OC (stereo unspecified)	-4.9
Cc1ccc(C)n1-c1ccc(N2CCOCC2)nc1	12.1
COc1ccc(CNC(=O)c2cc3c(C)nc4ccccc4c3o2)c(OC)c1	55.4*
c1ccc(Nc2cc(Nc3ccccc3)[nH]n2)cc1	-9.4
Cc1cccc(C)c1OCC(=O)NCc1nnc(SCC(=O)NC2CCCCC2)n1C	4.4
CCCCNc1ncnc2c1cnn2-c1ccc(Cl)cc1	-109.3
Cc1nn(-c2nc3ccccc3[nH]2)c(N)c1-c1ccccc1	-54.3
CCOc1ccccc1/C=c1\sc2ncnn2c1=O	-0.9
SMILES	RORA inh
Clc1ccc(-n2ncc3c(N4CCCCCC4)ncnc32)cc1	68.3*
CC1CCN(C(=O)CN2C(=O)c3ccccc3S2(=O)=O)CC1	-26.3
CC(=O)c1ccc(NC(=O)CSc2nnc(Cn3c(=O)sc4ccccc43)n2C)cc1	-4.6
COc1cc(OC)cc(-c2nnc(SCC(=O)N(Cc3ccccc3)C(C)(C)C)o2)c1	13.1
c1ccc(N2CCN(c3nc4cc5c(cc4s3)OCCO5)CC2)cc1	-77.0
COc1ccc(Nc2nc(C)cc(C)c2C#N)cc1	-4.4
COc1cc(CC(NC(C)=O)C(=O)NC2CCN(c3nc(C)cc(C)c3C#N)CC2)cc(OC)c1 (stereo unspecified)	74.7*
Cn1cc(S(=O)(=O)NCc2cccs2)c(=O)n(C)c1=O	0.6
CC(=O)NC(Cc1ccccc1)C(=O)NC1CCN(C(=O)NC2CCCCC2)CC1 (stereo unspecified)	2.6
COc1ccc(CNC(=O)C2CSC(=O)C2)cc1 (stereo unspecified)	10.8
COc1ccc2nc(N3CCCCC3)c(C#N)cc2c1	-30.7
CNc1nc(C)nc(-c2ccccc2O)n1	-13.5
O=C1c2ccccc2S(=O)(=O)N1Cc1nc2ccccc2s1	53.7*
CCCN1C(=O)c2ccc(C(=O)Nc3cc(C)on3)cc2C1=O	8.9
O=C1c2ccccc2C(=O)N1CNc1ccccc1	16.7
Cc1ccc2c(c1)C(N1CCCC1=O)CC(c1ccco1)N2 (stereo unspecified)	-52.2
CC1CN(c2ncnc3c2cnn3-c2ccc(Cl)cc2)CC(C)O1 (stereo unspecified)	-67.1
CN(C)c1ccc(C2=NOC(CN3C(=O)c4ccccc4S3(=O)=O)C2)cc1 (stereo unspecified)	-60.1
CCC(C(=O)Nc1ccccc1OC)n1c(C(=O)OC)cc2ccsc21 (stereo unspecified)	5.2
Cc1cc(Br)c(S(=O)(=O)n2nnc3ccccc32)cc1C	5.9
COc1ccc(NC(=O)c2cc(-c3ccc(C)o3)nc3ccccc23)cc1OC	-53.0
Cc1ccc2c(=O)c(CN(C)C3CCN(C)CC3)c(C)[nH]c2c1C	17.8
Cc1cc(NC(=O)c2noc3c2CCCCC3)no1	-58.4
O=C(CN(CCO)c1ccccc1)NC12CC3CC(CC(C3)C1)C2	23.8
CCOC(=O)C1CCCN(C(=O)C2CCN(S(=O)(=O)c3cnc[nH]3)CC2)C1 (stereo unspecified)	9.5
SMILES	RORA inh
COc1ccc(S(=O)(=O)N(CC(=O)N2CCN(C)CC2)c2ccccc2)cc1OC	8.1
Cc1cccc(-n2ncc3c(N4CCOCC4)ncnc32)c1	67.3*
COc1ccc(-n2c(C)nc3c(cnn3-c3ccc(C)c(C)c3)c2=O)cc1	-64.9
O=C(NCCCN1CCOCC1)C1CC(=O)N(C2CCCCC2)C1 (stereo unspecified)	12.6
Cc1cccc2cc(COC(=O)COc3ccccc3)c(=O)[nH]c12	-10.0
Cn1c(=O)c2c(nc(N3CCCCC3)n2CCSc2nc3ccccc3s2)n(C)c1=O	0.4
CCCc1cc(=O)[nH]c(SCC(=O)Nc2ccc(OC(F)F)cc2)n1	18.3
c1c2c(cc3sc(N4CCOCC4)nc13)OCCO2	68.9*
CCc1ccc(NC(=O)N(CCCN2CCOCC2)C(C)c2cc3cccc(OC)c3o2)cc1 (stereo unspecified)	5.2
CC(C)Cn1cc(C(=O)NCc2cccs2)c2c3ccccc3n(C)c2c1=O	-6.4
Cc1noc(C)c1COC(=O)c1cccc(S(=O)(=O)N2c3ccccc3CC2C)c1 (stereo unspecified)	-27.7
Cc1cccn2cc(-c3ccccc3)nc12	-75.8
O=C(CSCc1cccc(F)c1)N1CCN(c2ccccc2)CC1	-52.6
Cc1cccc(-n2ncc3c(NCCCO)ncnc32)c1	-83.1
CCOC(=O)N1CCN(Cc2nc3c(c(=O)[nH]c(=O)n3C)n2CCCc2ccccc2)CC1	20.0
O=C(CSc1nnc(Cn2nnc3ccccc32)o1)N(Cc1ccc(F)cc1)c1ccccc1	71.3*
C=CCNC(=O)c1cc(-c2ccc(Br)cc2)on1	-61.1
Cc1ccc2nc(-c3ccccc3)cn2c1	89.1*
O=C(NCc1ccc(F)cc1)c1cc2n(n1)C(C(F)(F)F)CC(C1CC1)N2 (stereo unspecified)	-63.9
O=C(Nc1ccc2c(c1)OCO2)c1cc(C2CC2)on1	-59.7
Cc1nnc(SC(=O)N2c3ccccc3Sc3ccccc32)s1	71.3*
COc1ccc(-n2ncc3c(N4CCCCC4)ncnc32)cc1	87.1*
CC1(C)CC(=O)C2=C(C1)Oc1nc3ccccc3cc1C2C(C#N)C#N (stereo unspecified)	72.1*
C=CCNc1ncnc2c1cnn2-c1cccc(C)c1	-54.7
CCOC(=O)Nc1ccc2c(c1)N(C(=O)N1CCN(C)CC1)c1ccccc1S2	-9.1
SMILES	RORA inh
COc1ccc(CNC(=O)CSc2nnnn2Cc2ccccc2)cc1	-31.5
O=C(Nc1ccc2c(c1)OCO2)Oc1ccccc1	-8.5
O=C1c2ccccc2C(=O)C1c1ccc2ccccc2n1	70.0*
O=C(/C=C\Nc1ccc2c(c1)OCO2)c1ccccn1	84.8*
COc1ccc(Nc2nc(C)c3ccccc3n2)cc1	-55.1
COc1ccc(S(=O)(=O)N2Cc3ccccc3CC2C(=O)Nc2ccc(O)cc2)cc1OC (stereo unspecified)	-31.2
Cc1ccc(S(=O)(=O)Nc2cccc3ncccc23)s1	80.2*
CCOc1ccc2nc(N3CCCC(C(=O)NCCCN4CCOCC4)C3)sc2c1 (stereo unspecified)	2.3
